Laboratory results taken from ChEMBL document CHEMBL3046500, “Secondary metabolites from Glycine soja and their growth inhibitory effect against Spodoptera litura” (J Agric Food Chem, 2011).
The source made the active and inactive calls. No cut-off for these calls is given here.

Tests used:
Spodoptera litura [1] = experiment: Antifeedant activity against fourth instar larval stage of Spodoptera litura on fresh cabbage leaves; format: functional, organism-based
Spodoptera litura [2] = experiment: Insecticidal activity against fourth instar larval stage of Spodoptera litura in glandless fresh cabbage leaves assessed as growth inhibition measured 3 days after feeding diet containing compound; format: functional, organism-based
How it was run: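 Larvae starved 4 h, weighed, then placed on treated material for 4 h. They were then moved to fresh untreated leaves or artificial diet. This was repeated every 24 h, with each larva's weight recorded. Seven replicates per treatment; whole experiment run three times.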

Spodoptera litura [3] = experiment: Drug metabolism in fourth instar larval stage of Spodoptera litura assessed in excrements after feeding diet containing compound by HPLC analysis; format: ADME, organism-based; conditions: in vivo, po
How it was run: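 Excrement from treated and control larvae was collected separately, extracted with methanol under ultrasonication (3 × 20 min), centrifuged, and the supernatant run on RP-18 HPLC (250 × 4.6 mm, 5 μm) at 30 °C and 1.0 mL/min. Elution used a water/methanol gradient set per analyte over 0–30 min, then 95% methanol. DAD read at 210/238/254/280 nm; TLC (CHCl3/MeOH 4:1) for a non-UV-absorbing analyte.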

Row | Drug metabolism (Spodoptera litura [3]) | Compound | Activity (Spodoptera litura [1]) | growth inhibition (GI) (Spodoptera litura [2])
1 | Not Active | O=c1c(-c2ccc(O)cc2)coc2cc(O)ccc12 [DAIDZEIN] | inactive | Active
2 | Active | O=c1c(-c2ccc(O)cc2)coc2cc(O)cc(O)c12 [GENISTEIN] | inactive | inactive
3 | Active | O=c1c(-c2ccc(O)cc2)coc2cc(O[C@@H]3O[C@H](CO)[C@@H](O)[C@H](O)[C@H]3O)cc(O)c12 [GENISTIN] | inactive | inactive
4 | Active | CO[C@H]1[C@H](O)[C@@H](O)[C@@H](O)[C@H](O)[C@@H]1O [METHYLINOSITOL] | inactive | inactive
